From article PMC13080778 (The Journal of general physiology, 2026)
Several values for one entry are separate records, joined by “and”; a condition that tells them apart may be missing. Identical values can stand only once. Counter-ions that a name gives are not always drawn. Marks after values point to notes of the source that are not given here. Values belong to the molecule of their own block, whether it stands above or below them.

Assays:
Cav1.2 [1] = details: ref Wei et al., 2024; cited from earlier work
[2] = tested on: Cav1.4 ICa in mouse cones; details: 5 μM, ref Davison et al., 2022; cited from earlier work
CaV1.4 [3] = target: CaV1.4 (Homo sapiens, UniProt O60840); format: cell-based; details: for IC50: inhibition of ICa, Hill fit
CaV3.2 = CaV3.2 (Homo sapiens, UniProt O95180); assay: Whole-cell patch-clamp of Ca2+ currents; format: cell-based
Outline: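 HEK293T cells co-transfected (Fugene 6) with CaV3.2 plus β2x13, α2δ-4 and eGFP; whole-cell recordings at room temperature 36–72 h later, 4–8 MΩ pipettes, 50–70% series-resistance compensation, P/−4 leak subtraction. Compound perfused in external solution (vehicle ≤1% DMSO); 0.1 Hz currents, steady-state % inhibition vs vehicle fitted by inhibitor–response regression (0–100 constrained). Boltzmann fits of I–V give Gmax, Vh, k, Vrev.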

three CaV3 subtypes = details: ref Tringham et al., 2012; cited from earlier work
CaV1.4 T1007Y = CaV1.4 T1007Y (Homo sapiens, UniProt O60840, T1007Y); assay: Whole-cell patch-clamp of ICa in HEK293T cells, CaV1.4 T1007Y mutant; format: cell-based
Cav1.4 [4] = details: ref Koschak et al., 2003; cited from earlier work
CaV1.2 V1063M = CaV1.2 V1063M (Oryctolagus cuniculus, UniProt P15381, V1063M); assay: Whole-cell patch-clamp of ICa in HEK293T cells, CaV1.2 V1063M mutant; format: cell-based, rabbit
CaV1.2 [5] = target: CaV1.2 (Oryctolagus cuniculus, UniProt P15381); assay: Whole-cell patch-clamp of ICa in HEK293T cells transfected with CaV1.2; format: cell-based, rabbit; details: CaV1.2 WT
CaV3 channels = details: ref Xiang et al., 2011; cited from earlier work
CaV1.4 M1004A = CaV1.4 M1004A (Homo sapiens, UniProt O60840, M1004A); assay: Whole-cell patch-clamp of ICa in HEK293T cells, CaV1.4 M1004A mutant; format: cell-based
CaV1.4 M1129A = CaV1.4 M1129A (Homo sapiens, UniProt O60840, M1129A); assay: Whole-cell patch-clamp of ICa in HEK293T cells, CaV1.4 M1129A mutant; format: cell-based
CaV1.4 M1426A = CaV1.4 M1426A (Homo sapiens, UniProt O60840, M1426A); assay: Whole-cell patch-clamp of ICa in HEK293T cells, CaV1.4 M1426A mutant; format: cell-based
[6] = CaV1.4, drug at 5 µM, Vhold −90 mV
[7] = CaV3.2, drug at 100 nM, mean ± SEM or median
[8] = CaV3.2, inhibition of ICa, Hill fit, mean ± SEM

Sequence of CaV3.2 (O95180 whole entry, the tested form may be a part): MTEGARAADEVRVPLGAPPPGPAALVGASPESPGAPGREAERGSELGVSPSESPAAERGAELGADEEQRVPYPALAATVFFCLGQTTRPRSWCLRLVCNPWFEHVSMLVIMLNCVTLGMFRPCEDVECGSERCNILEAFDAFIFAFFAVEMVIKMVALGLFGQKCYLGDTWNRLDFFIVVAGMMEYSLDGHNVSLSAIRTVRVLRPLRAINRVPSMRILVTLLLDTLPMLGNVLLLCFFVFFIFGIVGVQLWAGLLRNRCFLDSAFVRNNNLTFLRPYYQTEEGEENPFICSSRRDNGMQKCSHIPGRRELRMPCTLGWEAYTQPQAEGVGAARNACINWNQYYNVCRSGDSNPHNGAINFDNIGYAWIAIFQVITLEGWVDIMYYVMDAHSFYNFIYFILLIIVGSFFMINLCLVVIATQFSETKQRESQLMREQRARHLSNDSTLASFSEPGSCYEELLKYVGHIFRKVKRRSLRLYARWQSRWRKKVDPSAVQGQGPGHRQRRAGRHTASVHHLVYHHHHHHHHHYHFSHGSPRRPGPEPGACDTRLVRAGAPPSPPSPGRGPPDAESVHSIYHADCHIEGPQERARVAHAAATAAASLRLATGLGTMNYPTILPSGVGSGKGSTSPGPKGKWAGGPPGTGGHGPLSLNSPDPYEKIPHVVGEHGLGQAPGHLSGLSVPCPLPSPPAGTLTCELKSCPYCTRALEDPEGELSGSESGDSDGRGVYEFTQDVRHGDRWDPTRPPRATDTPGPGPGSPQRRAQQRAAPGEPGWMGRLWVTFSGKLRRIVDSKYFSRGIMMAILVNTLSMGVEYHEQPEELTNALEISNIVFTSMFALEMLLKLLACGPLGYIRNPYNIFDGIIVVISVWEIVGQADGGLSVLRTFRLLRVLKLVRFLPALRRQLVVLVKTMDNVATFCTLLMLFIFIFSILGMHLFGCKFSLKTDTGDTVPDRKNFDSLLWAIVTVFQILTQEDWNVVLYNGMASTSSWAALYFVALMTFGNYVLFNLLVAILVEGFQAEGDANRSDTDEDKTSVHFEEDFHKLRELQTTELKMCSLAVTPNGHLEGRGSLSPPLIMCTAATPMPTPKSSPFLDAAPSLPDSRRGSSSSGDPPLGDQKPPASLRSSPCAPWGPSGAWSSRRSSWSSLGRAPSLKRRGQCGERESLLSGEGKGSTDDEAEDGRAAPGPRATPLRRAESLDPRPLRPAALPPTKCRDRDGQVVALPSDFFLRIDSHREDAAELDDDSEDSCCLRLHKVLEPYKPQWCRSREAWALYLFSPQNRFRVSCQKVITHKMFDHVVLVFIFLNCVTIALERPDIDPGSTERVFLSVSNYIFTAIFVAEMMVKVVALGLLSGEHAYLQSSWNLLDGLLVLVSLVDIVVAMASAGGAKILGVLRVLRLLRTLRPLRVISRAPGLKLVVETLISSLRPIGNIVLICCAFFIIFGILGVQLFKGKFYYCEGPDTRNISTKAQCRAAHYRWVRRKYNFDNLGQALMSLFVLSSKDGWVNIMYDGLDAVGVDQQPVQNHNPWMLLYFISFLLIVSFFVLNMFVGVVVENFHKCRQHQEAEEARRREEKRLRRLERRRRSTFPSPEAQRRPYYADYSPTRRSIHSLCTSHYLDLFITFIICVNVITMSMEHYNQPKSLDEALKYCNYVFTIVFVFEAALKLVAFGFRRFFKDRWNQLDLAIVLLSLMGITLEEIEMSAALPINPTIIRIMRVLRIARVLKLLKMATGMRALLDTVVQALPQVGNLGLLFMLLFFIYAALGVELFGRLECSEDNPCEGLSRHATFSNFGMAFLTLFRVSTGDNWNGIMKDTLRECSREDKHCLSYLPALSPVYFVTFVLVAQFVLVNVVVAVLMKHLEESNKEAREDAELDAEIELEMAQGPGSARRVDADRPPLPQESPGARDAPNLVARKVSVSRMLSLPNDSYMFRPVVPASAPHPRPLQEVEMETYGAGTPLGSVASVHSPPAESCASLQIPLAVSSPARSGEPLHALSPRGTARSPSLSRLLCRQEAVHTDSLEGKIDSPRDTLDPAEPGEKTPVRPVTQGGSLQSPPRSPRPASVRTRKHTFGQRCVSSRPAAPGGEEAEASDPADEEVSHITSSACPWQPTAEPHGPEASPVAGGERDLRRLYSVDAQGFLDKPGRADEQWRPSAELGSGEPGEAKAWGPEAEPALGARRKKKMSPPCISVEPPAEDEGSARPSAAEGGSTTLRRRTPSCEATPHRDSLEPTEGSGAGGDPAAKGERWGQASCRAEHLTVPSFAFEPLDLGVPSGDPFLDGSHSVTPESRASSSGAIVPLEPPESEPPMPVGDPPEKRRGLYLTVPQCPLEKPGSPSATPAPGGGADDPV

SMILES: COC(=O)C1=C(C)NC(C)=C(C(=O)OC2CCCN(Cc3ccccc3)C2)C1c1cccc([N+](=O)[O-])c1 (stereo not shown) [benidipine]
higher potency compared to nifedipine (Cav1.2 [1]): 10 fold

Gmax (CaV1.4 [3]; [6]): 0.0845 ± 0.0387 nS/pF
Vh (CaV1.4 [3]; [6]): -6.10 ± 1.54 mV
Vrev (CaV1.4 [3]; [6]): 60.73 ± 4.72 mV
k (CaV1.4 [3]; [6]): 8.89 ± 0.50 mV
Hill Slope (CaV1.4 [3]; CaV1.4 WT, dose-response fit): 0.22 ± 0.04
IC50 (CaV1.4 [3]; CaV1.4 WT): 31.5 ± 21 µM
IC50 for Cav1.4 higher than that for Cav3.2 (CaV1.4 [3]; Cav1.4 versus Cav3.2): ~ 100 fold
Vrev (CaV3.2; CaV3.2, drug at 100 nM): 42.96 ± 1.86 mV
inhibition of the peak ICa amplitude (CaV3.2; CaV3.2, drug at 100 nM): ~ 40%
Gmax (CaV3.2; CaV3.2, drug at 100 nM, Boltzmann fit of I-V, mean ± SEM or median): 0.55 ± 0.13 nS/pF
Vh (CaV3.2; [7]): -33.47 ± 3.65 mV
k (CaV3.2; [7]): 6.75^† mV
Hill Slope (CaV3.2; CaV3.2, dose-response fit): 0.82 ± 0.10
IC50 (CaV3.2; [8]): 0.26 ± 0.04 µM
IC50 (CaV3.2; CaV3.2 ICa): ~0.265 µM
SMILES: CC(C)(C)NC(=O)CN1CCC(CNC(=O)c2cc(F)cc(Cl)c2)CC1 [Z944]
effect on amplitude of Cav1.4 ICa [2]: increased the amplitude
affinity for CaV3 subtypes higher than for CaV2.2 and CaV1.2 (three CaV3 subtypes): 70-100 times

inhibition at 1 µM (CaV1.4 T1007Y; HEK-293T, read-out: inhibition of ICa): ~17%
inhibition at 1 µM (CaV1.4 [3]; HEK-293T, read-out: inhibition of ICa amplitude): ~78%
SMILES: COC(=O)C1=C(C)NC(C)=C(C(=O)OC(C)C)C1c1cccc2nonc12 (stereo not shown) [isradipine]
increase in the extent of block on shifting Vhold from −90 mV to −50 mV (Cav1.4 [4]): ~ 80%

IC50 (CaV1.4 T1007Y; CaV1.4 T1007Y): ~20 µM and 20 µM
IC50 (CaV1.4 [3]; CaV1.4 WT): 2.1 ± 0.51 µM
IC50 (CaV1.4 M1004A): 310 ± 190 µM
IC50 (CaV1.4 M1129A): 0.45 ± 0.16 µM
IC50 (CaV3.2; [8]): 0.0237 ± 0.0025 µM
IC50 (CaV3.2; CaV3.2 ICa): ~0.024 µM
IC50 (CaV1.4 M1426A): 15 ± 2.9 µM
SMILES: CC(C)(C)CCN1C[C@@H]2C(CNC(=O)c3cc(Cl)cc(Cl)c3)[C@@H]2C1 (stereo partly shown) [ML218, ML218 hydrochloride]
IC50 (CaV1.2 V1063M): 120 ± 60 µM
IC50 (CaV1.2 [5]): ~37 µM and 37 µM
IC50 (CaV3 channels): < 0.5 µM
